In ChEMBL document CHEMBL4184341, “Structure-Based Design of Inhibitors with Improved Selectivity for Steroidogenic Cytochrome P450 17A1 over Cytochrome P450 21A2” (J Med Chem, 2018):

How the values were obtained:
[1] = biological target: T1, Steroid 17-alpha-hydroxylase/17,20 lyase (Homo sapiens, UniProt P05093); assay: Inhibition of C-terminal His-tagged recombinant human CYP17A1delta19H mutant expressed in Escherichia coli DH5alpha assessed as decrease in progesterone hydroxylation preincubated for 3 mins followed by NADPH addition measured after 10 mins in presence of cytochrome p450 reductase by LC-MS/MS method
How it was run: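 Purified human CYP17A1 (20 pmol) was preincubated with full-length human CPR (80 pmol) for 20 min at rt. […] After 3 min at 37 °C, 1 mM NADPH was added and the reaction ran 10 min before a TCA stop. The 17α-hydroxy product was read by LC-MS/MS.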

[2] = species on record: Homo sapiens; assay: Selectivity ratio of IC50 for C-terminal His-tagged recombinant human CYP21A2deltaH mutant to IC50 for C-terminal His-tagged recombinant human CYP17A1delta19H mutant
[3] = biological target: Steroid 21-hydroxylase (Homo sapiens, UniProt P08686); assay: Inhibition of C-terminal His-tagged recombinant human CYP21A2deltaH mutant expressed in Escherichia coli DH5alpha assessed as decrease in progesterone hydroxylation preincubated for 3 mins followed by NADPH addition measured after 8 mins in presence of cytochrome p450 reductase by LC-MS/MS method
[4] = biological target: T1, Steroid 17-alpha-hydroxylase/17,20 lyase; assay: Inhibition of C-terminal His-tagged recombinant human CYP17A1delta19H mutant expressed in Escherichia coli JM109 cells assessed as decrease in progesterone hydroxylation in presence of cytochrome P450 reductase […]

T1 sequence (P05093 whole entry, looked up): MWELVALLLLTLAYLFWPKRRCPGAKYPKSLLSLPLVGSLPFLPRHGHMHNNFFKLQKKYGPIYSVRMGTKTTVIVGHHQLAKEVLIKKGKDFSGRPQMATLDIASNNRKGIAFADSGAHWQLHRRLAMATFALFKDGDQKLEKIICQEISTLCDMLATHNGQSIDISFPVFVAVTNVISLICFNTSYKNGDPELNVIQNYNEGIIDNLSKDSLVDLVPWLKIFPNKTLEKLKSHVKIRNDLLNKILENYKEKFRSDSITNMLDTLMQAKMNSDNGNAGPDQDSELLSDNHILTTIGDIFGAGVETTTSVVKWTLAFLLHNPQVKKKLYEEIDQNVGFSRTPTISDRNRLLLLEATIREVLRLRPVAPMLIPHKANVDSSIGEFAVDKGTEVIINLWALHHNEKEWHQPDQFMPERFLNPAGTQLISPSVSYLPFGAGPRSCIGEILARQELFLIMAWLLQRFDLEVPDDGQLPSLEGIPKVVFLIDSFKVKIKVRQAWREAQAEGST
Steroid 21-hydroxylase, sequence (P08686 whole entry, looked up, stated change not applied): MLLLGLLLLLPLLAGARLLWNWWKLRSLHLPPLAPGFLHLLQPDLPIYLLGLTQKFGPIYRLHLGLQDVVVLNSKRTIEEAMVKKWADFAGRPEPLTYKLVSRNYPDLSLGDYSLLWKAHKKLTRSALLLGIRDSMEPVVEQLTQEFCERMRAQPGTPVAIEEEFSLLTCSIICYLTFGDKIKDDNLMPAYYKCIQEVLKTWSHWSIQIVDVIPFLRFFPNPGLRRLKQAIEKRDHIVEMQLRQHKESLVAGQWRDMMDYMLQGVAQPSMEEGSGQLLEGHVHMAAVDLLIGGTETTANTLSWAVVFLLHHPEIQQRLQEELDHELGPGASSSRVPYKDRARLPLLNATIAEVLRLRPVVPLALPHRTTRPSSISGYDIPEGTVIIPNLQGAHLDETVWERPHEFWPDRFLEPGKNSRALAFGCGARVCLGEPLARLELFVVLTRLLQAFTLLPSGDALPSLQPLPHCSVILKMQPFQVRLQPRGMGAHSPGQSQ

Row | IC50 [4] | Compound | IC50 [1] | Ratio IC50 [2] | IC50 [3]
1 |  | C[C@]12CC[C@H](O)CC1=CC[C@@H]1[C@@H]2CC[C@]2(C)C(n3cnc4ccccc43)=CC[C@@H]12 [GALETERONE] | 28.1 nM |  | 
2 |  | C[C@]12CC[C@H](O)CC1=C(C(N)=O)C[C@@H]1[C@@H]2CC[C@]2(C)C(c3cccnc3)=CC[C@@H]12 | 22.8 nM | 29 | 673 nM
3 |  | C[C@]12CC[C@H](O)C[C@@H]1[C@@H](O)C[C@@H]1[C@@H]2CC[C@]2(C)C(c3cccnc3)=CC[C@@H]12 | 7.2 nM | 33 | 234 nM
4 |  | C[C@]12CC[C@H](O)C[C@@H]1NC(=O)C[C@@H]1[C@@H]2CC[C@]2(C)C(c3cccnc3)=CC[C@@H]12 | 230 nM | 16 | 3600 nM
5 |  | C[C@]12CCC(=O)C=C1CC[C@@H]1[C@@H]2CC[C@]2(C)C(c3cccnc3)=CC[C@@H]12 | 6.13 nM |  | 0.7 nM
6 | 9.4 to 92 nM | C[C@]12CC[C@H](O)CC1=CC[C@@H]1[C@@H]2CC[C@]2(C)C(c3cccnc3)=CC[C@@H]12 [ABIRATERONE] | 4.94 nM |  | 
7 |  | C[C@]12CC[C@H](O)C[C@@H]1C(=O)C[C@@H]1[C@@H]2CC[C@]2(C)C(c3cccnc3)=CC[C@@H]12 | 12.4 nM | 35 | 440 nM
8 |  | C[C@]12CC[C@H](O)CC1=CC[C@@H]1[C@@H]2CC[C@]2(C)C(c3ccccc3)=CC[C@@H]12 | > 20000 nM |  | ≥ 700 nM
9 |  | C[C@]12CC[C@H](O)CC1=C(C#N)C[C@@H]1[C@@H]2CC[C@]2(C)C(c3cccnc3)=CC[C@@H]12 | 15.5 nM |  | 
